Legend:
[1] = Tested for effect of plasma containing platelets (PRP) against arachidonic acid (500 uM) at 100 uM concentration; format: functional, Homo sapiens
Procedure, shortened: (§1)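 Human platelet-rich plasma was pretreated 1 min with 25–100 μM agent, then challenged with arachidonic acid (500 μM) or U46619 (1 μM). Aggregation was followed turbidimetrically (Born) at 37 °C. Percent inhibition versus vehicle controls was read 3 min after agonist. Results are mean ± SEM from at least three separate blood donors.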

[2] = Tested for effect of plasma containing platelets (PRP) against arachidonic acid (500 uM) at 25 uM concentration; format: functional, Homo sapiens; procedure, shortened: as §1
[3] = Tested for effect of plasma containing platelets (PRP) against arachidonic acid (500 uM) at 50 uM concentration; format: functional, Homo sapiens; procedure, shortened: as §1
[4] = Tested for effect of plasma containing platelets (PRP) against U-46,619 (1 uM) at 50 uM concentration; format: functional, Homo sapiens; procedure, shortened: as §1
[5] = Tested for effect of plasma containing platelets (PRP) against U-46,619 (1 uM) at 100 uM concentration; format: functional, Homo sapiens; procedure, shortened: as §1
[6] = Tested for effect of plasma containing platelets (PRP) against platelet free plasma at 1 uM concentration; format: functional; conditions: Homo sapiens
Procedure, shortened: (§2)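 Hydrazone in ethanol was added to platelet-free plasma (100 μM final) and stirred. At 10-min intervals up to 1 h, aliquots were transferred to PRP (1 μM final). Aggregation to 500 μM arachidonic acid was then measured turbidimetrically at 37 °C. Controls had hydrazone added directly to PRP; seven donors.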

[7] = Tested for effect of plasma containing platelets (PRP) against platelet free plasma at 500 uM concentration; format: functional; conditions: Homo sapiens; procedure, shortened: as §2
[8] = Tested for effect of plasma containing platelets (PRP) against arachidonic acid at 0.1 uM concentration; format: functional; conditions: Homo sapiens
[9] = Tested for effect of plasma containing platelets (PRP) against ADP at 100 uM concentration; format: functional; conditions: Homo sapiens
Procedure, shortened: (§3)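 In human PRP, 100 μM hydrazone was tested against aggregation induced by U46619 (1–3 μM) or ADP (5 μM). Aggregation was measured by the Born turbidimetric method at 37 °C over 3 min. Reagents were added as 10-μL aliquots per mL of PRP. Percent inhibition is averaged over nine donors.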

[10] = Tested for effect of […] against PGH-2 at 100 uM concentration; format: functional; conditions: Homo sapiens, Plasma
[11] = Tested for effect of plasma containing platelets (PRP) against U-46,619 at 100 uM concentration; format: functional; conditions: Homo sapiens; procedure, shortened: as §3
[12] = Tested for effect of plasma containing platelets (PRP) against PGH-2 at 0.6 uM concentration; format: functional; conditions: Homo sapiens
[13] = Tested for effect of plasma containing platelets (PRP) against arachidonic acid at 1 uM concentration; format: functional; conditions: Homo sapiens
[14] = Time to complete inhibition of arachidonic acid (500 uM)-induced aggregation in platelet-rich plasma (PRP); conditions: Homo sapiens
[15] = Tested for effect of plasma containing platelets (PRP) against U-46,619 (1 uM) at 25 uM concentration; format: functional, Homo sapiens; procedure, shortened: as §1

SMILES | Inhibition [1] [%] | Inhibition [2] [%] | Inhibition [3] [%] | Inhibition [4] [%] | Inhibition [5] [%] | inhibition at 1 µM [6] [%] | inhibition at 500 µM [7] [%] | inhibition at 0.1 µM [8] [%] | inhibition at 100 µM [9] [%] | inhibition at 100 µM [10] [%] | inhibition at 100 µM [11] [%] | inhibition at 0.6 µM [12] [%] | inhibition at 1 µM [13] [%] | time to complete inhibition at 500 µM [14] [min] | Inhibition [15] [%]
CCCCCC(=O)N/N=C1\CCCC1CCCCCCC(=O)O (stereo not drawn) | 98 | 8 | 17 | 6 | 30 |  |  |  |  |  |  |  |  |  | 
CCCCCCN/N=C1\CCCC1CCCCCCC(=O)O (stereo not drawn) |  |  |  |  |  | 29 | 100 | 44 | 6 | 89 | 4 | 6 | 99 | 27 | 
CCCCCCCN[C@H]1CCC[C@@H]1CCCCCCC(=O)O (relative stereo) |  | 100 | 100 | 98 |  |  |  |  |  |  |  |  |  |  | 76
